The record followed here is BindingDB's records for doi:10.1021/jm00089a022 (Warner-Lambert, 1992).

One assay deals with T1, 3-hydroxy-3-methylglutaryl-coenzyme A reductase (Homo sapiens, UniProt P04035).
T1 sequence (P04035 whole entry): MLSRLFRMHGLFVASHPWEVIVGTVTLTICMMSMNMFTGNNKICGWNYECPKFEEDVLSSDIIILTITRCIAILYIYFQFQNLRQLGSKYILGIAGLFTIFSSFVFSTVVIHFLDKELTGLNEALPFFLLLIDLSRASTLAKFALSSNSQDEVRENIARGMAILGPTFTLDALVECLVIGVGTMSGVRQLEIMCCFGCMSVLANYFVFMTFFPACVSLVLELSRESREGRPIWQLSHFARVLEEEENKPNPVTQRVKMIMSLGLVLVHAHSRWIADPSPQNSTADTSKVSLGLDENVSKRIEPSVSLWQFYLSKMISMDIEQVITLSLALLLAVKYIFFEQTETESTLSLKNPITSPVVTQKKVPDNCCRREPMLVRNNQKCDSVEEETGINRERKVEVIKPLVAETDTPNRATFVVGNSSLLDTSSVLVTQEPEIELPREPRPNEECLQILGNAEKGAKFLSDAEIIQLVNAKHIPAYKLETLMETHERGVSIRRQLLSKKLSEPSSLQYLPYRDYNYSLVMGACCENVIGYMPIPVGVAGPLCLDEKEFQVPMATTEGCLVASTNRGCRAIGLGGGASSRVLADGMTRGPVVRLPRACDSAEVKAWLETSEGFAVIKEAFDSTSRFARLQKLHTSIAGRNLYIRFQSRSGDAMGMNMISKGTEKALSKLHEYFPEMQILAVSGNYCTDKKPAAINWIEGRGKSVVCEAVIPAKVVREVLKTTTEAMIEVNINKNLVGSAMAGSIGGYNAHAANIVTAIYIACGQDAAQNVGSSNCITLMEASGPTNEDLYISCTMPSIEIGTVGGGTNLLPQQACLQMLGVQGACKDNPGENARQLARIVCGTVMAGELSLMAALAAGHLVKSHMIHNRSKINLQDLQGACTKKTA
Description: ChEBML_80349. An excerpt: (§1) Tested in vitro for the inhibition of HMG-CoA reductase from partially purified microsomal preparations.
As for `CC(C)c1nn(-c2ccccn2)c(-c2ccc(F)cc2)c1CCC(O)C[C@@H](O)CC(=O)O` (some centres undefined), the IC50 (commonly the concentration that gives 50% inhibition) amounted to 110 nM. In turn, `CC(C)c1nn(-c2ccccc2)c(-c2ccc(F)cc2)c1CCC(O)C[C@@H](O)CC(=O)O` (some centres undefined) returned an IC50 of 40 nM.

Turning to `CC[C@H](C)C(=O)O[C@H]1C[C@@H](C)C=C2C=C[C@H](C)[C@H](CCC(O)C[C@@H](O)CC(=O)O)[C@H]21` (some centres undefined), it took 20 nM to reach half-maximal inhibition (IC50). In the case of `CC(C)c1nn(-c2cnccn2)c(-c2ccc(F)cc2)c1/C=C/[C@@H](O)C[C@@H](O)CC(=O)O`, inhibition was half-maximal at 7 nM (IC50).

Regarding `CC(C)c1nn(-c2ccc3ccccc3n2)c(-c2ccc(F)cc2)c1/C=C/[C@@H](O)C[C@@H](O)CC(=O)O`, half-maximal inhibition (IC50) was put at 62 nM. On to `CC(C)c1nn(-c2nc3ccccc3s2)c(-c2ccc(F)cc2)c1/C=C/[C@@H](O)C[C@@H](O)CC(=O)O`, for which the IC50 is 59 nM. On the same count and under the same terms, then `O=C(O)C[C@H](O)C[C@H](O)/C=C/c1c(C(F)(F)F)nn(-c2ccccn2)c1-c1ccc(F)cc1`, with 17 nM. Consider `CC(C)c1nn(-c2ccccc2)c(-c2ccc(F)cc2)c1/C=C/[C@@H](O)C[C@@H](O)CC(=O)O`, for which the IC50 was determined as 7 nM.

A further assay has as its target T1, 3-hydroxy-3-methylglutaryl-coenzyme A reductase. The description is as §1. In short, it runs like this:
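Lactones saponified to the 3,5-dihydroxy acids before assay. Inhibition of partially purified microsomal HMG-CoA reductase. Each inhibitor concentration assayed in triplicate.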
As to `CC(C)c1nn(-c2ccccn2)c(-c2ccc(F)cc2)c1/C=C/[C@@H](O)C[C@@H](O)CC(=O)O`, the IC50 came to 24 nM.
